In PMC5034689 (Molecular Metabolism, 2016):

What was measured:
[1] = molecular target: CYP2C9 (Homo sapiens, UniProt P11712); assay: CYP450 inhibition in human hepatic microsomes, CYP2C9; assay type: in vitro ADME; conditions: liver microsomes, probe tolbutamide (hydroxylation to hydroxytolbutamide)
[2] = Plasma protein binding, equilibrium dialysis, human; assay type: in vitro ADME
Summary of the method: (§1)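 Binding was measured by rapid equilibrium dialysis in triplicate, starting at 1 μM drug in the plasma chamber against PBS. Plates were shaken 6 h at 37 °C. Samples were matrix-matched to 1:1 plasma:PBS and quantified by LC-MS/MS. Fraction bound = ([plasma] − [PBS])/[plasma].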

[3] = tested on: IP6Ks; conditions: cited from earlier work
[4] = Plasma protein binding, equilibrium dialysis, summary over species; assay type: in vitro ADME; conditions: human, mouse, rat
Summary of the method: as §1

[5] = molecular target: Recombinant human IP6K1 (Homo sapiens, UniProt Q92551); assay: IP6K1 activity assay in vitro, radiochemical assay; assay type: biochemical; conditions: TNP 1 μM
Recombinant human IP6K1, sequence (Q92551 whole entry): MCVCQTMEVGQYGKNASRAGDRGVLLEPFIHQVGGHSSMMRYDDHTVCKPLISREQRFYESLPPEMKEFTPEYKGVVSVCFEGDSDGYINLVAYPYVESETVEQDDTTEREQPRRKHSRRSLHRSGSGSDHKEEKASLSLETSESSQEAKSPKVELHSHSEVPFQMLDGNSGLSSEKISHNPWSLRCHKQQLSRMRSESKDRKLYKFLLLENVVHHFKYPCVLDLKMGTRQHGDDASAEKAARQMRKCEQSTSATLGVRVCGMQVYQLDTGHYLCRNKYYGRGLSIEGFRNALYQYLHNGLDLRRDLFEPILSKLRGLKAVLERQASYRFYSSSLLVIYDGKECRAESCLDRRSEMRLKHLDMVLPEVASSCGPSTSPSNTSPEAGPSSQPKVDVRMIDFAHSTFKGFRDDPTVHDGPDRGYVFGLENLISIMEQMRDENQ
Summary of the method: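 Recombinant human IP6K1 (100 ng) was incubated 1 h in 20 mM Tris pH 7.4 with 5 mM MgCl2, 2 nmol IP6, [3H]IP6 (130 nCi), 1 mM ATP and 1 mM DTT, plus DMSO or 1 μM test compound. 5-IP7 was resolved by HPLC, with activity expressed relative to DMSO (100%). Run in triplicate.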

[6] = tested on: DIO mice; assay: Short-term TNP treatment of DIO mice; assay type: in vivo, C57BL6 mice; conditions: 20 mg/kg BW daily
Summary of the method: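 Mice fed HFD for 8 weeks received daily 20 mg/kg test compound with continued HFD (vehicle n = 6, treated n = 8). Food intake was measured after 7 days. GTT (glucose 2 g/kg i.p.) and ITT (insulin 0.75 U/kg i.p.) were done on days 12 and 17 after a 5 h fast. Tissues were taken on day 18. Akt S473 was immunoblotted from RIPA lysates, with densitometry n = 3.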

[7] = tested on: 3T3L1 adipocytes; assay: Glycerol assay for lipolysis in adipocytes; assay type: cell-based; conditions: TNP 1 μM, isoproterenol 10 μM
Summary of the method: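 3T3-L1 preadipocytes were differentiated for 7 days. Adipocytes were pretreated 4 h with DMSO or 1 μM test compound in DMEM with 0.5% fatty-acid-free BSA. Medium was then replaced, with or without isoproterenol (10 μM), and compound was kept on throughout. Glycerol released into the medium was measured with a commercial kit.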

[8] = tested on: DIO mice; assay: Long-term TNP treatment of DIO mice at thermoneutral temperature; assay type: in vivo
Summary of the method: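 Following the initial phase, vehicle or test compound was injected for another 8 weeks, n = 6/group. Body weight was recorded weekly. ITT was done at week 4: 5 h fast, human insulin 0.75 U/kg i.p., tail-vein glucometer. At 8 weeks, mice were sacrificed after a 5 h fast. Cardiac-puncture serum was assayed for cholesterol and HDL by a metabolic core.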

[9] = tested on: chow-fed male mice; assay: Long-term TNP treatment on fertility of chow-fed male mice; assay type: in vivo; conditions: 10 mg/kg BW daily for 15 weeks, chow-fed WT
Summary of the method: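 Six-week-old chow-fed male mice were injected daily with 10 mg/kg test compound for 4 weeks. They were then used for breeding while injections continued another 11 weeks (15 weeks total). Each male took part in 4 rounds of harem breeding, the last after 14 weeks of treatment.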

CYP2C9, sequence (P11712 whole entry): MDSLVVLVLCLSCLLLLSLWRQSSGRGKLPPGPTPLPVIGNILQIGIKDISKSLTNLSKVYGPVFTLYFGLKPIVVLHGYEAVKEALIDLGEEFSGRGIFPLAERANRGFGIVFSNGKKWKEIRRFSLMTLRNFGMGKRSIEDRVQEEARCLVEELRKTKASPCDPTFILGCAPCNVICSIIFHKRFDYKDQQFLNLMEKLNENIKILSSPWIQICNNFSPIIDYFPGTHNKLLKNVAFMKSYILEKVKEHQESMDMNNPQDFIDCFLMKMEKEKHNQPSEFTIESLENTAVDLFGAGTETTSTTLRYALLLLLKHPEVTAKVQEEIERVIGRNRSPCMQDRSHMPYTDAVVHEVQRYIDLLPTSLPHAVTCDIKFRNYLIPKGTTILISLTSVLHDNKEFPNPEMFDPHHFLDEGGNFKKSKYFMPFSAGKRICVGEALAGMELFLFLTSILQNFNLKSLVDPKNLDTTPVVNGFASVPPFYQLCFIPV

In the case of `O=[N+]([O-])c1ccc(CNc2nc(NCc3cccc(C(F)(F)F)c3)nc3[nH]cnc23)cc1` [TNP, N6-(4-nitrobenzyl)-N2-(3-(trifluoromethyl)benzyl)-9H-purine-2,6-diamine], the inhibition at 10 μM [1] is listed as 92%, the fraction unbound at 6 h, 1 μM [2] is listed as 0.083 and the “Potency on IP6Ks over IP3-3K” value [3] is listed as 70 fold. The fraction unbound at 6 h, 1 μM [4] was 0.07 to 0.1, the IP6K1 catalytic activity [5] was “blocks the catalytic activity of IP6K1” and the “Glucose disposal following glucose injection (GTT)” value ([6]; 12th day) was “efficient glucose disposal”. The “Glucose disposal following insulin injection (ITT)” value ([6]; 17th day) was “disposes glucose more efficiently”, the “Fatty liver (histology)” value ([6]; 18 days) was “ameliorates fatty liver” and the Serum glycerol levels ([6]; 18 days) was “does not alter”. The Serum insulin level ([6]; 18 days) was “not significantly altered”, the “Serum levels of cholesterol or triglycerides” value ([6]; 18 days) was “not altered” and the “Reduction of fat mass by treatment” value ([6]; 18 days, DIO mice, QNMR) was about 3 g. The “Akt S473 phosphorylation in the IWAT depot, enhancement vs vehicle” value ([6]; 18 days, densitometry) was 4 fold, the “Serum levels of AST and ALT” value ([6]; 18 days, vs vehicle) was “less” and the “UCP1 mRNA expression in the IWAT” value ([6]; 18 days, vs vehicle) was “higher”. The “Weight of the EWAT depot” value ([6]; 18 days, vs vehicle) was “significantly less”, the Daily energy intake ([6]; after 7 days) was “does not influence daily energy intake” and the “Basal or isoproterenol induced lipolysis (glycerol release)” value [7] was “does not influence”. For the same molecule, the “Glucose disposal following exogenous insulin treatment (ITT)” value ([8]; 30 °C, after 4-weeks of TNP injection) was “significantly improved”, the “Average decrease in body weight” value ([8]; 30 °C, after 8-weeks of injection) was about 0.7 g and the “Serum levels of total cholesterol and HDL” value ([8]; thermoneutral temperature) was “unaltered at thermoneutral temperature”. For the same molecule, the Sterility of males [9] was “do not display sterility”.
